The assay can be described thus: Inhibition of mitochondrial glycerol 3-phosphate acyltransferase by liquid scintillation counting. The gist of the method:
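Mitochondrial GPAT preparation added to start reaction in mixture of 14C-labelled glycerol 3-phosphate and palmitoyl-CoA with a range of inhibitor concentrations; acylation quantified by scintillation counting. Triplicate points; IC50 taken as inhibitor level giving 50% of activity seen with DMSO vehicle alone.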

`O=C(O)c1cccc(NS(=O)(=O)CCc2ccccc2)c1` came in with a half-inhibitory concentration (IC50) of 164 µM.
Under `CCCCCCCCS(=O)(=O)Nc1ccc(P(=O)(O)O)cc1` stands 95.3 µM; under `O=C(O)c1ccccc1NS(=O)(=O)Cc1ccccc1`, 140 µM.
On to `O=C(O)c1ccc(NS(=O)(=O)c2ccccc2)cc1`, for which 151 µM corresponded to half-maximal inhibition (IC50).
As to `CCCCCCCCCS(=O)(=O)Nc1ccccc1CP(=O)(O)O`, the midpoint of inhibition, the IC50, lay at 81.1 µM.
Next, `CS(=O)(=O)Nc1ccccc1C(=O)O`: 132 µM; `CCCCCS(=O)(=O)NCc1ccc(C(=O)O)cc1`: 252 µM; `CCCCCCCCCS(=O)(=O)Nc1ccc(CP(=O)(O)O)cc1`: 81.3 µM.
The molecule `CCCCCCCCCCCCCCS(=O)(=O)Nc1ccccc1C(=O)O` came in with a half-maximal inhibitory concentration (IC50) of 17.4 µM.
In turn, `O=C(O)c1ccc(NS(=O)(=O)CCc2ccccc2)cc1` gave an IC50 of 206 µM.
For the molecule `CCCCCS(=O)(=O)Nc1ccccc1CP(=O)(O)O`, the IC50 was 129 µM.
In the case of `CCCCCCCCCS(=O)(=O)NCc1ccccc1C(=O)O`, the IC50 turned out to be 66.5 µM.
For `O=C(O)c1cccc(NS(=O)(=O)c2ccc(Cl)cc2)c1`, the midpoint of inhibition, the IC50, lay at 75.7 µM.
As to `CCCCCS(=O)(=O)NCc1cccc(C(=O)O)c1`, inhibition was half-maximal at 310 µM (IC50).
Take `CCCCCS(=O)(=O)NCc1ccccc1C(=O)O`: the concentration for half-maximal inhibition (IC50) turned out to be 217 µM.
Next, `CCCCCCCCS(=O)(=O)Nc1ccc(O)cc1C(=O)O`: 116 µM; `CCCCCCCCCS(=O)(=O)NCc1ccc(C(=O)O)cc1`: 129 µM; `O=C(O)c1ccccc1NS(=O)(=O)CCc1ccccc1`: 152 µM.
For the molecule `CCCCCS(=O)(=O)Nc1ccc(CP(=O)(O)O)cc1`, the IC50 was determined as 148 µM.
Take `O=C(O)c1cccc(NS(=O)(=O)c2ccccc2)c1`: it took 138 µM to reach half-maximal inhibition (IC50).
Under `CCCCCCCCS(=O)(=O)Nc1cccc(P(=O)(O)O)c1` stands 72.4 µM; under `CCCCCS(=O)(=O)Nc1cccc(CP(=O)(O)O)c1`, 141 µM; under `CCCCCCCCCS(=O)(=O)Nc1ccc(Cl)cc1C(=O)O`, 31.8 µM.
Under `CCCCCCCCCS(=O)(=O)Nc1cccc(CP(=O)(O)O)c1` stands 62.8 µM.
Consider `CCCCCCCCS(=O)(=O)Nc1ccccc1P(=O)(O)O`, for which half-maximal inhibition (IC50) was put at 73.6 µM.
`O=C(O)c1ccccc1NS(=O)(=O)c1ccccc1` registered a half-inhibitory concentration (IC50) of 146 µM.
With `O=C(O)c1ccc(NS(=O)(=O)Cc2ccccc2)cc1`, the concentration for half-maximal inhibition (IC50) turned out to be 221 µM.
Molecule `CCCCCCCCCS(=O)(=O)Nc1ccccc1C(=O)O` had a 50% inhibitory concentration (IC50) of 24.7 µM.
Under `CCCCCCCCS(=O)(=O)Nc1ccc(F)cc1C(=O)O` stands 89 µM; under `CCCCCCCCCCCCCCCCS(=O)(=O)Nc1ccccc1C(=O)O`, 18.3 µM.
Take `O=C(O)c1ccccc1NS(=O)(=O)c1ccc(Cl)cc1`: the IC50 was determined as 107 µM.
`CCCCCCCCCS(=O)(=O)Nc1ccc(C(=O)O)cc1` gave a half-maximal inhibitory concentration (IC50) of 88.9 µM.
Under `O=C(O)c1cccc(NS(=O)(=O)Cc2ccccc2)c1` stands 178 µM; under `O=C(O)c1ccc(NS(=O)(=O)c2ccc(Cl)cc2)cc1`, 108 µM.
Next, `CCCCCCCCCS(=O)(=O)NCc1cccc(C(=O)O)c1`: 83.5 µM.
`CCCCCCCCCS(=O)(=O)Nc1cccc(C(=O)O)c1` returned an IC50 of 73.9 µM.

These data come from ChEMBL document CHEMBL1138497, “Design and synthesis of small molecule glycerol 3-phosphate acyltransferase inhibitors” (J Med Chem, 2009).
